The record followed here is BindingDB's records for doi:10.1016/j.ejmech.2014.12.041 (Jagiellonian University Medical College, 2015).

The target in test [1] is T1, 5-hydroxytryptamine receptor 1A (Homo sapiens, UniProt P08908).
T1 sequence (P08908 whole entry): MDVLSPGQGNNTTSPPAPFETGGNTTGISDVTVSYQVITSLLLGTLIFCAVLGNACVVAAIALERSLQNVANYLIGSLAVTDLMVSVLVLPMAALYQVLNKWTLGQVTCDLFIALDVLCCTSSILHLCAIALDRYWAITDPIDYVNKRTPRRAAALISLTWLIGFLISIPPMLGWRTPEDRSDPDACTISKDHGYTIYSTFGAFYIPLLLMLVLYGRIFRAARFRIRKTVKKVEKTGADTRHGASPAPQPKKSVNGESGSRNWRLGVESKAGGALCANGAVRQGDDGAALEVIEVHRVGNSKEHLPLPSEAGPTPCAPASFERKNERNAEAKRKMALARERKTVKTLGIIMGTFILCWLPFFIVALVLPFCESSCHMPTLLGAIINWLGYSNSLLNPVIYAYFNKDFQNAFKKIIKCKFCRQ
Put plainly: Antagonist activity at human 5HT1A receptor expressed in HEK293 cells assessed as inhibition of serotonin-induced cAMP concentration at 10^-6 M by adenylate cyclase activity based HTRF assay relative to control. The essentials:
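Human 5-HT1A in HEK-293 cells and human 5-HT7 in CHO cells, per the text. Compounds were tested at a single 10^-6 M concentration, in duplicate. Read-out was % inhibition of the control agonist cAMP response, measured by HTRF against the maximal effect of 300 nM serotonin. Reference antagonists were methiothepin (5-HT7) and WAY-100635 (5-HT1A).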
(In general: Time-resolved FRET reads energy transfer from a long-lived donor to a nearby acceptor.)

Test [2] deals with 5-hydroxytryptamine receptor 7 (Homo sapiens, UniProt P34969). The test is described as follows: Antagonist activity at human 5HT7 receptor expressed in HEK293 cells assessed as inhibition of serotonin-induced cAMP concentration at 10^-6 M by adenylate cyclase activity based HTRF assay relative to control.
Chain of 5-hydroxytryptamine receptor 7 (P34969 whole entry): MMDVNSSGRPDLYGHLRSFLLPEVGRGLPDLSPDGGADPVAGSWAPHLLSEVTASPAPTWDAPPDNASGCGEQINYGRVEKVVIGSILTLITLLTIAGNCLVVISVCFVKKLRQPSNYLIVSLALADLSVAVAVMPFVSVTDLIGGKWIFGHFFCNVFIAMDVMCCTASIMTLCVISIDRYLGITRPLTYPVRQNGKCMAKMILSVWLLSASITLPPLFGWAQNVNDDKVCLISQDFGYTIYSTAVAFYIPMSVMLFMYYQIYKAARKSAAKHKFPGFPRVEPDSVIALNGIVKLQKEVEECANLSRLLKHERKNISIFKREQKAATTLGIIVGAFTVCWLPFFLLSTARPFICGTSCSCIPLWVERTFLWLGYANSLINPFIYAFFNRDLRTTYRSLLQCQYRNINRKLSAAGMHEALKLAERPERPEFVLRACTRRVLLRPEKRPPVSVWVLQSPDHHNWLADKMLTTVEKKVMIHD

A word on the Inhibition: it is how much of the control response was suppressed. Regarding `CSc1ccccc1N1CCN(CCCCCC(=O)N2Cc3ccccc3C[C@H]2C(N)=O)CC1`, in test [1], the Inhibition was 98%.

For `NC(=O)[C@@H]1Cc2ccccc2CN1C(=O)CCCCN1CCN(c2ccccc2-c2ccccc2)CC1`, in test [2], the Inhibition was found to be 94%. `CC(C)c1ccccc1N1CCN(CCCCCCC(=O)N2CCC[C@H]2C(=O)N2CCCCC2)CC1`: in test [1], the Inhibition worked out at 100%.

Take `O=C([C@@H]1CCCN1C(=O)CCCCN1CCN(c2ccccc2-c2ccccc2)CC1)N1CCCCC1`: in test [2], the Inhibition was 91%.
